According to PubChem BioAssay AID504382 (The Scripps Research Institute Molecular Screening Center, 2011):
The campaign covered roughly 2,500 compounds. About 460 (18%) were called active. Only a sample is shown. Values without a mark were called inactive.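 The calls were made as follows: active = mean activation above a cutoff of low control average plus 3 SD from the earlier screen (cut at about 12% in these data); inactive = the rest.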

assay: compound fluorescence interference without thin filaments, confirmation, artefact control for cardiac RTF calcium sensitizer project, biochemical (AID 504382); conditions: IANBD fluorescence interference counterscreen, buffer, EC20 Ca2+; at 7.2 µM; hits give high values; scaled: EC20 calcium 0, EC100 calcium 100
In short: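 timing = compound incubation 15 min at 25 °C before fluorescence reading | technique = fluorescence at 480 nm excitation, 540 nm emission | evaluation = interference relative to controls | replication = triplicate wells per compound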

Compound | fluorescence artifact activation
O=C(CSC1=NS(=O)(=O)c2ccccc2N1)N1CCCCC1 | 1.61%
Cc1ccc(C2NC(=O)c3c(sc4c3CCN(C)C4)N2)o1 (stereo not drawn) | 0.12%
CC(=O)c1cccc(NC(=S)NC2CCCCC2)c1 | 0.08%
CC(C)(Cc1cccc(CC(C)(C)C(=O)O)c1)C(=O)O | 0.07%
O=C(NC(=S)NCCN1CCOCC1)c1ccc(F)cc1 | 21.2% (active)
O=[N+]([O-])c1ccc(N(c2ccccc2)c2ccccc2)cc1 | 2.48%
Cc1cc(C)c(/C=C2\C(=O)Nc3ccccc32)[nH]1 | 4.55%
CN(C)c1ccc(/C=C/c2cc[n+](C)c3ccccc23)cc1 | 0.06%
Cc1ccc(NC(=O)CN(C)c2ccc(S(=O)(=O)N3CCCC3)cn2)cc1 | 18.6% (active)
CCc1cc(C(=O)Nc2ccc(OC)nc2)sc1C | -0.03%
COc1ccc(-c2nn(-c3ccccc3)cc2/C=N/NC(N)=S)cc1OC | 8.19%
C#CCOCCOCCOCCNc1nc(N2CCN(C(=O)Cn3cc(CCCCN)nn3)CC2)nc(N2CCN(C(=O)Cn3cc(CC(C)O)nn3)CC2)n1 (stereo not drawn) | -0.09%
C/C(=N/NC(=O)Nc1ccccc1)c1ccc(C)cc1 | -0.02%
Cn1c(/C(C#N)=C(\O)CN2CCN(Cc3ccccc3)CC2)nc2ccccc21 | -0.07%
CS/C(=N\S(=O)(=O)c1cccs1)Nc1cccc(Cl)c1C | 16.4% (active)
COc1cc(Cl)c(S(=O)(=O)NCc2ccccn2)cc1Cl | -0.05%
O=C(COC(=O)Cn1cnc2ccccc21)Nc1cccc2c1C(=O)c1ccccc1C2=O | 5.29%
NC(=O)NNC1=Nc2cccc3cccc1c23 | 1.01%
CC[n+]1c(/C=C/N(C)c2ccccc2)oc2ccc(F)cc21 | 0.51%
CCOCCCNC(=S)NCCCNc1nc2c(C)cc(C)cc2cc1C#N | 0.14%
O=C(Cn1c(C(F)(F)F)nc2ccccc21)NCCN1CCCC1 | 0.11%
CCOC(=O)/C(=N\Nc1ccc(C(C)=O)cc1)c1csc(Nc2ccccc2)n1 | -0.08%
Cc1cc(/C=C2/NC(=O)N(Cc3ccccc3F)C2=O)c(C)n1C | 5.71%
O=C(Nc1ccc(F)cc1F)c1ccc(COc2c(F)c(F)cc(F)c2F)o1 | -0.01%

Compound | fluorescence artifact activation
CCOc1ccccc1C(=O)NN1C(=O)CCC1=O | 3.75%
COc1ccc(C2=NS(=O)(=O)N(C)C(C(=O)NC3CCCC3)=C2)cc1 | -0.02%
NC(=O)CC(NC(=O)c1ccc(Br)cc1)c1ccc(N2CCN(c3ccc(F)cc3)CC2)c([N+](=O)[O-])c1 (stereo not drawn) | 13.7% (active)
CCc1ccc(-n2c(O)c(C=NCCN(CC)CC)c(=O)[nH]c2=O)cc1 | 2.92%
COc1ccc(NC(=O)Cc2ccccc2)cn1 | 0.04%
CC(=O)Nc1sc(/C(C#N)=C\c2cccc(Cl)c2)nc1-c1ccc(C)cc1 | 16.5% (active)
O=C(c1ccccc1)N1C(=O)C(c2ccccc2)Oc2ccccc21 (stereo not drawn) | -0.12%
CCOC(=O)C(C)(C)Sc1nc2c(cnn2-c2ccc(Cl)cc2)c(=O)[nH]1 | 71.5% (active)
COc1ccc(-n2c(O)c(/C=N/NS(=O)(=O)c3cccc([N+](=O)[O-])c3)c3ccccc3c2=O)cc1OC | 0.15%
Cc1c(CN2CCCC(C)C2)c(O)n(CCO)c(=O)c1C#N (stereo not drawn) | 1.74%
CN(C)/C=C1\SC(=S)N(c2ccc(Br)cc2)C1=O | 43.8% (active)
C=CCN1C=CC(=C/C=C(/C#N)C(=O)OCC)C=C1 | -0.04%
Cc1ccc(N2CN(Cc3cccnc3)CNC2=S)cc1 | 0.4%
Cc1cc(-c2ccccc2C(=O)NC2CCCCC2)on1 | 0.27%
CC(=O)N1CCCc2cc(S(=O)(=O)N3CCCC(C(=O)Nc4cccc(C)c4)C3)ccc21 (stereo not drawn) | 0.1%
CCOC(=O)/C(C#N)=C\c1ccc(N2CCN(C/C=C/c3ccccc3)CC2)cc1 | 0.17%
COc1ccc(/C=C/C(=O)NC(=S)Nc2ccc(C(=O)O)cc2)cc1 | 6.95%
C=CCNC(=S)N(CC=C)C1CCS(=O)(=O)C1 (stereo not drawn) | 0.07%
O=C(NCc1ccco1)c1cccc2c1C(=O)c1ccc(N3CCC(Cc4ccccc4)CC3)cc1S2(=O)=O | 24.3% (active)
COc1ccc(C2NN=C(c3c[nH]c4ccccc34)C2O)cc1 (stereo not drawn) | 8.63%
O=c1oc2c(O)cccc2cc1-c1nc2ccccc2[nH]1 | 0.04%
CN(C)c1ccc(/C=C/C(=O)c2c(O)c3ccccc3oc2=O)cc1 | 1.4%
C=CCn1c(C)c(C(C)=O)c(N2CCN(c3ccccc3)CC2)nc1=S | 28.9% (active)
CCOC(=O)C(C)Sc1nnc(Cc2cc(=O)[nH]c(=O)[nH]2)n1-c1ccc(Cl)cc1 (stereo not drawn) | 0.21%
